Experimental data taken from article PMC11920041 (NPJ Parkinson's Disease, 2025).
Read-outs that look alike come from different tables or passages of the source.

Legend:
tyrDC = conditions: cited from earlier work
AADC = conditions: cited from earlier work
[1] = mice; cited from earlier work
[2] = concomitant use in patients with PD; cited from earlier work
[3] = type: in vivo; conditions: human, plasma, oral, median [interquartile range]; for AUC: up to 3 h
Summary of the method: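 Fasting ≥12 h after last meal, dosing from 9:00 a.m.; PD patients on oral levodopa, diagnosed by UK Brain Bank criteria; no concomitant magnesium oxide or prokinetics. Blood via indwelling catheter before and 15–180 min after dose; centrifuged 1000 g, 10 min, 4 °C; plasma stored −80 °C; HPLC-ECD. Cmax and Tmax taken from the curve; AUC to 3 h by linear trapezoidal rule.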

[4] = administered in combination with carbidopa; cited from earlier work
[5] = cited from earlier work
[6] = system: small intestinal bacterial overgrowth (SIBO); conditions: eradication of SIBO in patients with PD; cited from earlier work
[7] = female, female patients, n = 12

SMILES: N[C@@](CF)(Cc1ccc(O)cc1)C(=O)O [AFMT, (S)-α-fluoromethyltyrosine]
- inhibition of tyrDC-mediated levodopa decarboxylation (tyrDC): selective inhibitor
- effect on AADC (AADC): without affecting AADC
- effect of concomitant use on levodopa Cmax [1]: increased

SMILES: COc1ccc2nc([S@@+]([O-])Cc3ncc(C)c(OC)c3C)[nH]c2c1 [esomeprazole]
- effect on levels of carbidopa in the plasma [2]: without affecting
- effect on levels of levodopa in the plasma [2]: reduced

SMILES: N[C@@H](Cc1ccc(O)c(O)c1)C(=O)O [levodopa]
- AUC [3, 7]: 12.7 µM·h
- Cmax [3, 7]: 10.4 µM
- Tmax ([3]; low levodopa Cmax group (< 9 μmol/L), n = 11): 45 min
- AUC ([3]; male, male patients, n = 9): 6.95 µM·h
- Cmax ([3]; male, male patients, n = 9): 4.88 µM
- Tmax ([3]; male, male patients, n = 9): 45 min
- half-life [4]: approximately 90 min

SMILES: [O]=[Mg] [magnesium oxide]
- effect of concomitant use on bioavailability of levodopa [5]: may reduce

SMILES: CO[C@H]1/C=C/O[C@@]2(C)Oc3c(C)c(O)c4c(O)c(c5c(nc6cc(C)ccn65)c4c3C2=O)NC(=O)/C(C)=C\C=C\[C@H](C)[C@H](O)[C@@H](C)[C@@H](O)[C@@H](C)[C@H](OC(C)=O)[C@@H]1C [rifaximin]
- effect on motor fluctuations [6]: improves motor fluctuations
